Data on 17 compounds can be found in ChEMBL document CHEMBL1126866, “TSAO analogues. 3. Synthesis and anti-HIV-1 activity of 2',5'-bis-O-(tert-butyldimethylsilyl)-beta-D-ribofuranosyl 3'-spiro-5''-(4''-amino-1'',2''-oxathiole 2'',2''-dioxide) purine and purine-modified nucleosides” (J Med Chem, 1993).

The subject of one assay is MT4. Put plainly: Cytotoxic concentration required to inhibit the viability of MT-4 cells. Type of assay: functional. The conditions noted are these: Homo sapiens. The procedure, abridged:
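Mock-infected MT-4 cells (5×10^5 cells/mL) were cultured with serial dilutions of test compound for 5 days. Viable cells were counted by trypan blue staining. CC50 = concentration reducing the number of viable mock-infected MT-4 cells by 50%.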

In assay [1] the test system is Human immunodeficiency virus 2. Put plainly: Effective concentration required to inhibit HIV-2 induced cytopathicity in MT-4 cells. Type of assay: functional, organism-based. Conditions: Human immunodeficiency virus 2, MT4. (In general: Cytopathic effects are the visible damage that an infection or toxin causes in cultured cells.)
Assay [2] relates to Human immunodeficiency virus 1. As to the kind of experiment: Selectivity index expressed as the ratio of CC50/EC50 of MT-4 cell lines.
Assay [3] is described as follows: Effective concentration required to inhibit HIV-1 induced cytopathicity in MT-4 cells. Type of assay: functional, cell-based. The conditions noted are these: Human immunodeficiency virus 1, MT4. An outline of the steps:
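MT-4 cells (5×10^5 cells/mL) were infected with HIV-1 at 100 CCID50 per mL of cell suspension and incubated with serial compound dilutions for 5 days. Viable cells were counted by trypan blue staining. EC50 = concentration reducing virus-induced loss of viable MT-4 cells by 50%.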

Another assay deals with CCRF-CEM. Put plainly: Effective concentration required to inhibit HIV- induced giant cell formation in CEM cells. The format is functional, cell-based. Conditions: Homo sapiens. An outline of the steps: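 CEM cells (5×10^5 cells/mL) were infected with HIV-1 at 100 CCID50 per mL of cell suspension and mixed with compound dilutions. Syncytia were scored microscopically after 4 days. EC50 = concentration reducing syncytium number by 50%.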

Where only a bound is given, the exact number is not on record here.

For `CC(C)(C)[Si](C)(C)OC[C@H]1O[C@@H](n2cnc3cncnc32)[C@H](O[Si](C)(C)C(C)(C)C)[C@]12OS(=O)(=O)C=C2N`, in the assay on MT4, the CC50 – broadly, the concentration that lowers cell viability or growth by half – turned out to be 13 µM. The EC50 (as a rule, the concentration giving half of the maximal effect) was greater than 7 µM in assay [1], 0.177 µM in assay [3] and 0.074 µM with CCRF-CEM. The Selectivity index in assay [2] came out at 73.

Turning to `CC(C)(C)[Si](C)(C)OC[C@H]1O[C@@H](n2cnc3c(O)ncnc32)[C@H](O[Si](C)(C)C(C)(C)C)[C@]12OS(=O)(=O)C=C2N`, the midpoint of cytotoxicity in the assay on MT4, the CC50, lay at 14 µM. Besides, the EC50 was greater than 7 µM in assay [1] and 0.158 µM in assay [3]. The Selectivity index in assay [2] is reported as 89.

Turning to `Cn1cnc2ncn([C@@H]3O[C@H](CO[Si](C)(C)C(C)(C)C)[C@@]4(OS(=O)(=O)C=C4N)[C@H]3O[Si](C)(C)C(C)(C)C)c2c1=O`, the midpoint of cytotoxicity in the assay with MT4, the CC50, lay at 156 µM. For the same compound, the EC50 in assay [1] is greater than 100 µM; in assay [3], 0.201 µM; in the assay on CCRF-CEM it was 0.067 µM. In assay [2], the Selectivity index amounted to 776.

With `COc1ccc(C(Nc2ncnc3c2ncn3[C@@H]2O[C@H](CO[Si](C)(C)C(C)(C)C)[C@]3(OS(=O)(=O)C=C3N)[C@H]2O[Si](C)(C)C(C)(C)C)(c2ccccc2)c2ccccc2)cc1`, half-maximal cytotoxicity with MT4 (CC50) was put at 191 µM. The EC50 in assay [1] and in assay [3] was greater than 100 µM in each case. Further, in assay [2], the Selectivity index is on record as less than 1.9.

Take `CC(C)(C)[Si](C)(C)OC[C@H]1O[C@@H](n2cnc3[nH]c(=O)[nH]c(=O)c32)[C@H](O[Si](C)(C)C(C)(C)C)[C@]12OS(=O)(=O)C=C2N`: the half-maximal cytotoxic concentration (CC50) in the assay with MT4 turned out to be 13 µM. Further, the concentration for a half-maximal effect (EC50) in assay [1] is greater than 7 µM; in assay [3] it was 0.358 µM; with CCRF-CEM, 0.126 µM. For the same compound, the Selectivity index in assay [2] amounted to 36.

In turn, `CC(C)(C)[Si](C)(C)OC[C@H]1O[C@@H](n2cnc3ncn([C@@H]4O[C@H](CO[Si](C)(C)C(C)(C)C)[C@@]5(OS(=O)(=O)C=C5N)[C@H]4O[Si](C)(C)C(C)(C)C)c3c2=O)[C@H](O[Si](C)(C)C(C)(C)C)[C@]12OS(=O)(=O)C=C2N` came in with a CC50 in the assay with MT4 greater than 150 µM. Besides, the EC50 in assay [1] and in assay [3] was greater than 150 µM throughout. Moreover, the Selectivity index in assay [2] is reported as less than 1.

Consider `CN(C)c1ncnc2c1ncn2[C@@H]1O[C@H](CO[Si](C)(C)C(C)(C)C)[C@@]2(OS(=O)(=O)C=C2N)[C@H]1O[Si](C)(C)C(C)(C)C`, for which half-maximal cytotoxicity with MT4 (CC50) was put at 15 µM. For the same compound, the EC50 is greater than 30 µM in assay [1], 0.389 µM in assay [3] and 0.646 µM in the assay on CCRF-CEM. Also, the Selectivity index in assay [2] was determined as 39.

In the assay on MT4, `CC(C)(C)[Si](C)(C)OC[C@H]1O[C@@H](n2cnc3ccccc32)[C@H](O[Si](C)(C)C(C)(C)C)[C@]12OS(=O)(=O)C=C2N` came in with a 50% cytotoxic concentration (CC50) of 15 µM. Also, the EC50 in assay [1] was greater than 7 µM; in assay [3] it was 3.1 µM. The Selectivity index in assay [2] is reported as 4.8.

Compound `CCn1cnc2ncn([C@@H]3O[C@H](CO[Si](C)(C)C(C)(C)C)[C@@]4(OS(=O)(=O)C=C4N)[C@H]3O[Si](C)(C)C(C)(C)C)c2c1=O` showed a CC50 with MT4 greater than 150 µM. The half-maximal effective concentration (EC50) is greater than 150 µM in assay [1], 0.604 µM in assay [3] and 0.172 µM in the assay with CCRF-CEM. Also, the Selectivity index in assay [2] is listed as greater than 248.

Turning to `CC(C)(C)[Si](C)(C)OC[C@H]1O[C@@H](n2cnc3c(N)ncnc32)[C@H](O[Si](C)(C)C(C)(C)C)[C@@]12OS(=O)(=O)C=C2N`, half-maximal cytotoxicity in the assay on MT4 (CC50) was put at 7.3 µM. The EC50 in assay [1] and in assay [3] was greater than 2.7 µM each time. The Selectivity index in assay [2] is less than 2.7.

For the compound `CC(C)(C)[Si](C)(C)OC[C@H]1O[C@@H](n2cnc3c(N)ncnc32)[C@H](O[Si](C)(C)C(C)(C)C)[C@]12OS(=O)(=O)C=C2N`, half-maximal cytotoxicity in the assay on MT4 (CC50) was put at 13 µM. Moreover, the EC50 in assay [1] is greater than 14 µM; in assay [3], 0.278 µM. The Selectivity index in assay [2] amounted to 47.

As for `CNc1ncnc2c1ncn2[C@@H]1O[C@H](CO[Si](C)(C)C(C)(C)C)[C@@]2(OS(=O)(=O)C=C2N)[C@H]1O[Si](C)(C)C(C)(C)C`, the cytotoxic concentration (CC50) in the assay on MT4 stood at 14 µM. Also, the EC50 in assay [1] is greater than 7 µM; in assay [3] it was 0.146 µM; with CCRF-CEM, 0.161 µM. Further, the Selectivity index in assay [2] was 96.

Consider `CC(C)(C)[Si](C)(C)OC[C@H]1O[C@@H](n2c(=O)[nH]c(=O)c3[nH]cnc32)[C@H](O[Si](C)(C)C(C)(C)C)[C@]12OS(=O)(=O)C=C2N`, for which, in the assay with MT4, the CC50 was 14 µM. In addition, the EC50 in assay [1] is greater than 7 µM; in assay [3], 2.7 µM; with CCRF-CEM, 2.3 µM. Besides, the Selectivity index in assay [2] turned out to be 5.2.

Consider `Cn1cnc2c(ncn2[C@@H]2O[C@H](CO[Si](C)(C)C(C)(C)C)[C@@]3(OS(=O)(=O)C=C3N)[C@H]2O[Si](C)(C)C(C)(C)C)c1=O`, for which the CC50 in the assay with MT4 is greater than 150 µM. The EC50 is greater than 150 µM in assay [1], 0.514 µM in assay [3] and 0.101 µM with CCRF-CEM. Besides, the Selectivity index in assay [2] is greater than 292.

Consider `COc1ncnc2c1ncn2[C@@H]1O[C@H](CO[Si](C)(C)C(C)(C)C)[C@@]2(OS(=O)(=O)C=C2N)[C@H]1O[Si](C)(C)C(C)(C)C`, for which the CC50 in the assay on MT4 stood at 21 µM. Also, the values for the EC50 (in assay [1]; in assay [3]; in the assay with CCRF-CEM) were greater than 30 µM, 0.141 µM and 0.469 µM, respectively. In assay [2], the Selectivity index was 149.

As for `COc1ccc(C(Nc2ncnc3c2ncn3[C@@H]2O[C@H](CO[Si](C)(C)C(C)(C)C)[C@@]3(OS(=O)(=O)C=C3N)[C@H]2O[Si](C)(C)C(C)(C)C)(c2ccccc2)c2ccccc2)cc1`, the CC50 in the assay on MT4 turned out to be 192 µM. The EC50 in assay [1] and in assay [3] was greater than 100 µM throughout. In addition, the Selectivity index in assay [2] is listed as less than 1.9.

With `CC(C)(C)[Si](C)(C)OC[C@H]1O[C@@H](n2cnc3ncnc(O)c32)[C@H](O[Si](C)(C)C(C)(C)C)[C@]12OS(=O)(=O)C=C2N`, in the assay with MT4, it took 15 µM to reach half-maximal cytotoxicity (CC50). Moreover, the EC50 in assay [1] is greater than 7 µM; in assay [3], 0.173 µM. Further, in assay [2], the Selectivity index is on record as 86.
